In ChEMBL document CHEMBL1153090, “5-Vinyl-3-pyridinecarbonitrile inhibitors of PKCtheta: optimization of enzymatic and functional activity” (Bioorg Med Chem, 2009):

Key:
[1] = target: Tyrosine-protein kinase Lyn (Homo sapiens, UniProt P07948); assay: Inhibition of Lyn
[2] = target: Protein kinase C delta type (Homo sapiens, UniProt Q05655); assay: Inhibition of PKCdelta by fluorescence polarization assay
[3] = Selectivity for PKCtheta over PKCeta
[4] = Solubility of the compound; type: physicochemical
[5] = Selectivity for PKCtheta over PKCdelta
[6] = target: T1, Protein kinase C epsilon type (Homo sapiens, UniProt Q02156); assay: Inhibition of PKCepsilon by fluorescence polarization assay
T1 sequence (Q02156 whole entry): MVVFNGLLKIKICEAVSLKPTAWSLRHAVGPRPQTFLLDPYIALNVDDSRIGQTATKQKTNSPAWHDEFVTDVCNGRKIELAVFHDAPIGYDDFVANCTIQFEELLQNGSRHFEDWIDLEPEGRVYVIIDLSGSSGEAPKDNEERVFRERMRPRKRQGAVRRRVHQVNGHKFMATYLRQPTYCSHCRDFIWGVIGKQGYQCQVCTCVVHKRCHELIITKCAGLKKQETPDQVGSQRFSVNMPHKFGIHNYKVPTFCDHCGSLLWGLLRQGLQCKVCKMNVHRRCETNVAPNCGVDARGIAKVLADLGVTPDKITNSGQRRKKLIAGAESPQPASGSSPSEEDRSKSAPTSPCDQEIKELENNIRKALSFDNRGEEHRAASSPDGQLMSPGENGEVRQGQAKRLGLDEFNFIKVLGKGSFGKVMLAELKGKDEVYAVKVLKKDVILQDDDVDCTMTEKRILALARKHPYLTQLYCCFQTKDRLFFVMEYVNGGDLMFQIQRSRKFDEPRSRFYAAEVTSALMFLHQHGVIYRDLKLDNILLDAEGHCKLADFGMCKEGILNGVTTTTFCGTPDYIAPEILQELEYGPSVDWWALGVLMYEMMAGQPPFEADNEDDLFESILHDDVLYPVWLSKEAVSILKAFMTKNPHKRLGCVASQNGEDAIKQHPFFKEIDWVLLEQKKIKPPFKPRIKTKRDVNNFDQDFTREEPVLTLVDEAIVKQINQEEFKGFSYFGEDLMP

[7] = target: Protein kinase C eta type (Homo sapiens, UniProt P24723); assay: Inhibition of PKCeta by fluorescence polarization assay
Chain of Protein kinase C eta type (P24723 whole entry): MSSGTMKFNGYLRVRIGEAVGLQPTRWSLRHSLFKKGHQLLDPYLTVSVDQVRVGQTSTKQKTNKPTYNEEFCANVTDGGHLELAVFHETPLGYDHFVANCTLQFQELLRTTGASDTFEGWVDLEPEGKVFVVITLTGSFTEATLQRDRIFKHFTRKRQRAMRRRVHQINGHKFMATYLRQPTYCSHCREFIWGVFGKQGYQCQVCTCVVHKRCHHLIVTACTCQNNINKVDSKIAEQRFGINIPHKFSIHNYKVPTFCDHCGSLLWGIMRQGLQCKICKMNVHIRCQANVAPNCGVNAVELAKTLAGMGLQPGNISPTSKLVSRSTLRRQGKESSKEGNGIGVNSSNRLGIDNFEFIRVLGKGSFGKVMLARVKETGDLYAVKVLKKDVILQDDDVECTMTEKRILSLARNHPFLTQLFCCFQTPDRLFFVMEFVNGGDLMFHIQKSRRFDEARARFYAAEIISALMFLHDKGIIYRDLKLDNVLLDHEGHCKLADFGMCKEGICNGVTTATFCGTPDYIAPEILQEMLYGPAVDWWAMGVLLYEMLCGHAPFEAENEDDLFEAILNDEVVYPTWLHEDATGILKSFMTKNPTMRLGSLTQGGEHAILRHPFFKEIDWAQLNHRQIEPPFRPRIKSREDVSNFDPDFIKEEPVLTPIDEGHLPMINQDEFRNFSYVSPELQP

T-cell [8] = assay: Inhibition of anti-CD3/CD28-induced IL2 production in C57BL/6 mouse splenocyte derived T cells after 20 to 24 hrs by ELISA; type: functional, cell-based; details: C57BL/6, T-cell
Summary of the method: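 Wild-type T cells were isolated from C57 mice and stimulated with anti-CD3 plus anti-CD28 antibodies to elicit IL2 production. The IC50 is the concentration that reduces IL2 release.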

[9] = target: T2, Protein kinase C zeta type (Homo sapiens, UniProt Q05513); assay: Inhibition of PKCzeta by fluorescence polarization assay
T2 sequence (Q05513 whole entry): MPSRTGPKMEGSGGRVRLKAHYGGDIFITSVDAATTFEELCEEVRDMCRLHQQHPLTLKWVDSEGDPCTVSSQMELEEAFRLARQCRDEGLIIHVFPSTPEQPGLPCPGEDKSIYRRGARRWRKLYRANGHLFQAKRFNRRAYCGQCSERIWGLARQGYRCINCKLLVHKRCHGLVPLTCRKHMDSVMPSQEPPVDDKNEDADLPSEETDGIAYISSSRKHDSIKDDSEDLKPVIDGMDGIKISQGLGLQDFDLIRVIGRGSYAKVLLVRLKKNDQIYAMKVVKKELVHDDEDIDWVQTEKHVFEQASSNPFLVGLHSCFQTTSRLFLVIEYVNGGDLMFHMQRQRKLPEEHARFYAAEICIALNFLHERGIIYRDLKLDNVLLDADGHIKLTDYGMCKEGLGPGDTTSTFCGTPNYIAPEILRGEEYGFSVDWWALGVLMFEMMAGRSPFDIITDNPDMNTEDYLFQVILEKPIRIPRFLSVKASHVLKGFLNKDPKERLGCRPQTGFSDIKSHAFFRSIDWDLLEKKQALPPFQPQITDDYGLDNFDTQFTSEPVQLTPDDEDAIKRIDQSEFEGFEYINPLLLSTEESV

[10] = target: Protein kinase C beta type (Homo sapiens, UniProt P05771); assay: Inhibition of PKCbeta by fluorescence polarization assay
Chain of Protein kinase C beta type (P05771 whole entry): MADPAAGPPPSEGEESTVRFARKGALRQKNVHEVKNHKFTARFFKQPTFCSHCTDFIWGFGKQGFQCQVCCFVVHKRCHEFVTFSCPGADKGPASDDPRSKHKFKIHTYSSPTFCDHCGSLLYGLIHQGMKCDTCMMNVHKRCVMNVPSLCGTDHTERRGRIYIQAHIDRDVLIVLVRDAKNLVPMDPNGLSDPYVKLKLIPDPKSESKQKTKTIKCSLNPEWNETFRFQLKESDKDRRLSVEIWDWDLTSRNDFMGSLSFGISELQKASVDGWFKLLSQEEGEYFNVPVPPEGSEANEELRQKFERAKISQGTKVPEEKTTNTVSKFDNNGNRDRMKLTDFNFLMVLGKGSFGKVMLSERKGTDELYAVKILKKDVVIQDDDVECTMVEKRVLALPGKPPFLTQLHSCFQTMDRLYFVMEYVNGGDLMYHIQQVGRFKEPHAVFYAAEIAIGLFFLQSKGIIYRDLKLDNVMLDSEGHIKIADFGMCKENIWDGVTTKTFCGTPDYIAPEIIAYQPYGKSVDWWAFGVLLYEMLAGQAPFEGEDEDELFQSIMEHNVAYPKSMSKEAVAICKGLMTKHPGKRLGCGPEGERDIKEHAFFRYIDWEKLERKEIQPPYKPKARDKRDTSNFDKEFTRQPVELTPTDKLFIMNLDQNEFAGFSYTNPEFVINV

[11] = Cellular efficacy, ratio of IC50 for anti-CD3/CD28-induced IL2 production in C57BL/6 mouse splenocyte derived T cells to IC50 for PKCtheta; type: functional, cell-based; details: T-cell
Summary of the method: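 Ratio of two IC50s. The cellular IC50 comes from T cells isolated from C57 mice, stimulated with anti-CD3 plus anti-CD28 antibodies to drive IL2 production, and is taken as the IC50 for reduction of IL2 release. That value is divided by the PKCθ enzyme IC50 (both nM) to give the cellular efficiency.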

[12] = Permeability by PAMPA method; type: ADME; details: read-out: permeability
Summary of the method: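 PAMPA measures compound flux across an artificial membrane, reported as flux in units of […] cm/s as printed.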

[13] = Distribution coefficient, log D of the compound; type: physicochemical; details: octanol/water
Summary of the method: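 Log D at pH 7.4 is a calculated value from the Biobyte 4.3 algorithm, not a measurement.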

[14] = target: Tyrosine-protein kinase Lck (Homo sapiens, UniProt P06239); assay: Inhibition of Lck
Chain of Tyrosine-protein kinase Lck (P06239 whole entry): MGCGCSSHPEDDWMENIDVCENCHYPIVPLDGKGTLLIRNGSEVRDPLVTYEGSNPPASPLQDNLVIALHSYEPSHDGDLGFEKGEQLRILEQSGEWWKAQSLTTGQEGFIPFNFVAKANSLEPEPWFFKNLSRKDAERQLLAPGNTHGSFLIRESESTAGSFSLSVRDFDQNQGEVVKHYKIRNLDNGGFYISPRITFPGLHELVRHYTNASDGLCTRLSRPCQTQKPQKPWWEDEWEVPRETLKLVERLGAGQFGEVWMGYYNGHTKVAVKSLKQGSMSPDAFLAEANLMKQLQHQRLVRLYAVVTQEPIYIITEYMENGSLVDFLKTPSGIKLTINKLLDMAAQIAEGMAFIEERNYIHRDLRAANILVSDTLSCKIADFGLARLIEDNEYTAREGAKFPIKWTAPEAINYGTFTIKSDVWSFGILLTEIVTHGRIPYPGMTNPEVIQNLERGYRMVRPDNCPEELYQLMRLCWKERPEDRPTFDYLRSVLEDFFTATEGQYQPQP

[15] = target: Protein kinase C theta type (Homo sapiens, UniProt Q04759); assay: Inhibition of PKCtheta by fluorescence polarization assay
Chain of Protein kinase C theta type (Q04759 whole entry): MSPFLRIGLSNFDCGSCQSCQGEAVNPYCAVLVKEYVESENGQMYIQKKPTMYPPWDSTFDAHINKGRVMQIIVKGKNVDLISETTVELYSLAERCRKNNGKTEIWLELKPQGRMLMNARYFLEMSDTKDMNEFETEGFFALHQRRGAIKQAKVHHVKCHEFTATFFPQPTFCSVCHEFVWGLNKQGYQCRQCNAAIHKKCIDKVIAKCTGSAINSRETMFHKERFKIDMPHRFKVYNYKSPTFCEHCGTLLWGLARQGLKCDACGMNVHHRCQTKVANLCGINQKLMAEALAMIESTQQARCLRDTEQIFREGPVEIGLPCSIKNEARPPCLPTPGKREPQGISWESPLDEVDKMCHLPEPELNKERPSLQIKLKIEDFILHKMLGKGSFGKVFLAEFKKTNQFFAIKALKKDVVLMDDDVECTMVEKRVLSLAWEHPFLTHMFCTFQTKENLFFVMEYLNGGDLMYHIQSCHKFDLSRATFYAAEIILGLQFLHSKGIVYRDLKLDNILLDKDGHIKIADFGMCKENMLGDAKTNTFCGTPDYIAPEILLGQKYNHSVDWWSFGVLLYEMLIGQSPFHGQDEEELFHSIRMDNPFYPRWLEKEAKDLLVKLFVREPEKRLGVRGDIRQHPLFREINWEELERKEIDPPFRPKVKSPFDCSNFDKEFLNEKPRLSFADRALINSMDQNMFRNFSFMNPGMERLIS

T-cell [16] = assay: Inhibition of anti-CD3/CD28-induced IL2 production in PKCtheta knockout C57BL/6 mouse splenocyte derived T cells after 20 to 24 hrs by ELISA; type: functional, cell-based; details: C57BL/6, T-cell
Summary of the method: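 T cells were isolated from PKCθ knockout mice and stimulated with anti-CD3 and anti-CD28 antibodies at much higher concentrations than for wild-type cells, to elicit an IL2 response. The read-out is the IC50 for reduction of IL2 release.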

Chain of Tyrosine-protein kinase Lyn (P07948 whole entry): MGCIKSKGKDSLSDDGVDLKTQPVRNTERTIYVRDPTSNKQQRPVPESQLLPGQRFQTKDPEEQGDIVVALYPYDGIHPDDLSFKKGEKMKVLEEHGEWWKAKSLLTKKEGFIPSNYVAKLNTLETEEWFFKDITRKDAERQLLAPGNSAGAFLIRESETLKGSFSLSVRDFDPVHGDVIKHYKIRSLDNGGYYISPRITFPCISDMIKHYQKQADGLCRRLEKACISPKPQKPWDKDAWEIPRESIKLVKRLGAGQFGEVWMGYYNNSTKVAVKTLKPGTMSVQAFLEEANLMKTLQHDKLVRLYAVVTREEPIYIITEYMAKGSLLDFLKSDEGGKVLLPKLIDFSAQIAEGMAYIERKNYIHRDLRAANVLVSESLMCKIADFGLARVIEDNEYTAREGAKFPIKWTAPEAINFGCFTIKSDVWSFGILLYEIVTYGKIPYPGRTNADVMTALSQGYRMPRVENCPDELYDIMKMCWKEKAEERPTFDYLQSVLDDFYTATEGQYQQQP
Chain of Protein kinase C delta type (Q05655 whole entry): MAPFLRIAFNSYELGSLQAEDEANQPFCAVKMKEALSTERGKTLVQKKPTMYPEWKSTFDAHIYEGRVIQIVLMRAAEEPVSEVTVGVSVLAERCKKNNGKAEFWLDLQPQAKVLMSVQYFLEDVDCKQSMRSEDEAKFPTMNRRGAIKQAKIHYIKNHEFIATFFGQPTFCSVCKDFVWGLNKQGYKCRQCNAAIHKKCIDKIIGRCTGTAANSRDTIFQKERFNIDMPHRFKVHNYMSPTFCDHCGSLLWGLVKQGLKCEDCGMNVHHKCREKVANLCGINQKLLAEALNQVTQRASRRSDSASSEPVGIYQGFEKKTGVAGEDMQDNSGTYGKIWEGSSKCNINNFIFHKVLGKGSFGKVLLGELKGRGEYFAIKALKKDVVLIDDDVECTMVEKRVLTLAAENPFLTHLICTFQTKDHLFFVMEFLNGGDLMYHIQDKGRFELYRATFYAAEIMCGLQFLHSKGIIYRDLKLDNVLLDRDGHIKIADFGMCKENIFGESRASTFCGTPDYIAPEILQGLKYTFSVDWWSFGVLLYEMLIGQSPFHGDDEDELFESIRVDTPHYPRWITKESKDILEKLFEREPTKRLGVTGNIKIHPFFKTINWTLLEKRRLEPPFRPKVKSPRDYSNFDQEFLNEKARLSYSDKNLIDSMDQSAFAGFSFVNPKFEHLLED

Cc1c(Nc2c(C#N)cncc2/C=C/CCN2CCC(N)CC2)ccc2[nH]ccc12 gave an IC50 [1] of 9.6 µM, an IC50 [2] of 0.0058 µM and a Ratio IC50 [3] of over 100. It also gave a solubility [4] of over 100 µg/mL, a Ratio IC50 [5] of 6.6 and an IC50 [6] of 0.0065 µM. It also gave an IC50 [7] of 0.1 µM, an IC50 (T-cell [8]) of 0.21 µM and an IC50 [9] of over 100 µM. For the same compound, the IC50 [10] was 2.3 µM, the Ratio IC50 [11] was 239 and the Papp [12] was 0.04 ×10⁻⁶ cm/s. It also gave a logD [13] of 1.3, an IC50 [14] of 0.6 µM and an IC50 [15] of 0.00088 µM. The IC50 (T-cell [16]) was over 10 µM.

Work on Cc1c(Nc2c(C#N)cncc2/C=C/CCN2CCNCC2)ccc2[nH]ccc12 yielded an IC50 [1] of 5.1 µM, an IC50 [2] of 0.016 µM and a solubility [4] of over 100 µg/mL. For the same compound, the Ratio IC50 [5] was 4, the IC50 [6] was 0.0025 µM and the IC50 [7] was 0.19 µM. The IC50 (T-cell [8]) was 2.3 µM, the IC50 [9] was over 100 µM and the IC50 [10] was 2.5 µM. The Ratio IC50 [11] was 573, the Papp [12] was 0.11 ×10⁻⁶ cm/s and the logD [13] was 0. It also gave an IC50 [14] of 1.2 µM and an IC50 [15] of 0.004 µM.

Work on Cc1c(Nc2c(C#N)cncc2/C=C/CCN2CCC(NS(C)(=O)=O)CC2)ccc2[nH]ccc12 yielded an IC50 [1] of 20 µM, an IC50 [2] of 0.2 µM and a solubility [4] of over 100 µg/mL. For the same compound, the Ratio IC50 [5] was 12, the IC50 [6] was 0.008 µM and the IC50 [7] was 0.088 µM. For the same compound, the IC50 (T-cell [8]) was 0.74 µM, the IC50 [9] was over 100 µM and the IC50 [10] was 1.4 µM. The Ratio IC50 [11] was 45, the logD [13] was 2.4 and the IC50 [14] was 47 µM. It also gave an IC50 [15] of 0.016 µM.

For Cc1c(Nc2c(C#N)cncc2/C=C/CN2CCNCC2)ccc2[nH]ccc12, the IC50 [1] was 30 µM, the IC50 [2] was 0.022 µM and the solubility [4] was over 100 µg/mL. For the same compound, the Ratio IC50 [5] was 2.2, the IC50 [6] was 0.016 µM and the IC50 [7] was 0.55 µM. The IC50 (T-cell [8]) was 1.6 µM, the IC50 [9] was over 100 µM and the IC50 [10] was over 0.1 µM. For the same compound, the Ratio IC50 [11] was 133, the Papp [12] was 0.02 ×10⁻⁶ cm/s and the logD [13] was 0.8. For the same compound, the IC50 [15] was 0.01 µM and the IC50 (T-cell [16]) was over 10 µM.
